Assay results reported in ChEMBL document CHEMBL1142917, “Synthesis and structure-antibacterial activity relationship investigation of isomeric 2,3,5-substituted perhydropyrrolo[3,4-d]isoxazole-4,6-diones” (2007).
Values after ≈ are worked out from the molar mass of the structure shown.

Legend:
Staphylococcus aureus = assay: Antibacterial activity against Staphylococcus aureus ATCC 25923 by broth microdilution method; format: functional
Procedure, shortened: (§1)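 NCCLS broth microdilution in Mueller–Hinton broth, DMSO stocks. Twofold series of 1600 to 0.39 μg/ml, or 1000 to 0.975 μg/ml for some compounds. Inoculum set to 0.5 McFarland (1×10^8 CFU/ml), diluted 1/10, giving 5×10^5 CFU/ml per well. Plates incubated 16-20 h at 35 °C. MIC taken as the lowest concentration preventing visible growth. Ampicillin reference.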

Enterococcus faecalis = assay: Antibacterial activity against Enterococcus faecalis ATCC 29212 by broth microdilution method; format: functional; procedure, shortened: as §1

Structure (SMILES)	MIC (Staphylococcus aureus)	MIC (Enterococcus faecalis)
CN1O[C@H]2C(=O)N(c3ccccc3)C(=O)[C@H]2[C@@H]1c1ccc(Cl)cc1	1170 µM (≈ 401 µg/mL)	1170 µM (≈ 401 µg/mL)
CN1O[C@H]2C(=O)N(c3ccccc3)C(=O)[C@H]2[C@@H]1c1ccc([N+](=O)[O-])cc1	570 µM (≈ 201 µg/mL)	280 µM (≈ 98.9 µg/mL)
COc1cc([C@@H]2[C@@H]3C(=O)N(c4ccccc4)C(=O)[C@@H]3ON2C)ccc1OCc1ccccc1	3600 µM (≈ 1600 µg/mL)	> 3600 µM
CN1O[C@H]2C(=O)N(c3ccccc3)C(=O)[C@H]2[C@H]1c1ccc(Cl)cc1	360 µM (≈ 123 µg/mL)	730 µM (≈ 250 µg/mL)
CN1C(=O)[C@H]2[C@@H](c3ccc(Cl)cc3)N(C)O[C@H]2C1=O	1430 µM (≈ 401 µg/mL)	1430 µM (≈ 401 µg/mL)
COc1cc([C@H]2[C@@H]3C(=O)N(c4ccccc4)C(=O)[C@@H]3ON2C)ccc1OCc1ccccc1	280 µM (≈ 124 µg/mL)	1130 µM (≈ 502 µg/mL)
CN1C(=O)[C@@H]2[C@@H](ON(C)[C@H]2c2ccc([N+](=O)[O-])cc2)C1=O	2750 µM (≈ 801 µg/mL)	5490 µM (≈ 1600 µg/mL)
CN1C(=O)[C@@H]2[C@@H](ON(C)[C@H]2c2ccc(Cl)cc2)C1=O	1430 µM (≈ 401 µg/mL)	1430 µM (≈ 401 µg/mL)
CN(C)c1ccc([C@@H]2[C@@H]3C(=O)N(c4ccccc4)C(=O)[C@@H]3ON2C)cc1	4550 µM (≈ 1600 µg/mL)	> 4550 µM
CCN(CC)c1ccc([C@H]2[C@@H]3C(=O)N(c4ccccc4)C(=O)[C@@H]3ON2C)cc1	4220 µM (≈ 1600 µg/mL)	4220 µM (≈ 1600 µg/mL)
CN(C)c1ccc([C@H]2[C@@H]3C(=O)N(c4ccccc4)C(=O)[C@@H]3ON2C)cc1	360 µM (≈ 127 µg/mL)	710 µM (≈ 249 µg/mL)
CN1O[C@H]2C(=O)N(c3ccccc3)C(=O)[C@H]2[C@H]1c1ccc([N+](=O)[O-])cc1	570 µM (≈ 201 µg/mL)	710 µM (≈ 251 µg/mL)
CN1C(=O)[C@H]2[C@@H](c3ccc([N+](=O)[O-])cc3)N(C)O[C@H]2C1=O	1370 µM (≈ 399 µg/mL)	690 µM (≈ 201 µg/mL)
CN1O[C@H]2C(=O)N(c3ccccc3)C(=O)[C@H]2[C@@H]1c1ccc(Br)cc1 (relative stereo)	130 µM (≈ 50.3 µg/mL)	520 µM (≈ 201 µg/mL)
CN1C(=O)[C@H]2[C@@H](c3ccc(N(C)C)cc3)N(c3ccccc3)O[C@H]2C1=O (relative stereo)	280 µM (≈ 98.4 µg/mL)	280 µM (≈ 98.4 µg/mL)
CCN(CC)c1ccc([C@@H]2[C@@H]3C(=O)N(C)C(=O)[C@@H]3ON2C)cc1 (relative stereo)	80 µM (≈ 25.4 µg/mL)	80 µM (≈ 25.4 µg/mL)
CCN(CC)c1ccc([C@H]2[C@@H]3C(=O)N(C)C(=O)[C@@H]3ON2C)cc1 (relative stereo)	630 µM (≈ 200 µg/mL)	630 µM (≈ 200 µg/mL)
CN1C(=O)[C@@H]2[C@@H](ON(C)[C@H]2c2ccc(Br)cc2)C1=O (relative stereo)	310 µM (≈ 101 µg/mL)	620 µM (≈ 202 µg/mL)
Cc1ccc([C@H]2[C@@H]3C(=O)N(c4ccccc4)C(=O)[C@@H]3ON2C)cc1 (relative stereo)	620 µM (≈ 200 µg/mL)	1240 µM (≈ 400 µg/mL)
COc1ccc([C@@H]2[C@@H]3C(=O)N(C)C(=O)[C@@H]3ON2C)cc1 (relative stereo)	5790 µM (≈ 1600 µg/mL)	> 5790 µM
Cc1ccc([C@H]2[C@@H]3C(=O)N(C)C(=O)[C@@H]3ON2C)cc1 (relative stereo)	3070 µM (≈ 799 µg/mL)	6150 µM (≈ 1600 µg/mL)
CN1C(=O)[C@H]2[C@@H](c3ccccc3)N(C)O[C@H]2C1=O (relative stereo)	810 µM (≈ 199 µg/mL)	1620 µM (≈ 399 µg/mL)
COc1ccc([C@@H]2[C@@H]3C(=O)N(c4ccccc4)C(=O)[C@@H]3ON2C)cc1 (relative stereo)	590 µM (≈ 200 µg/mL)	1180 µM (≈ 399 µg/mL)

Structure (SMILES)	MIC (Staphylococcus aureus)	MIC (Enterococcus faecalis)
CN1O[C@H]2C(=O)N(c3ccccc3)C(=O)[C@H]2[C@H]1c1ccccc1 (relative stereo)	> 5190 µM	5190 µM (≈ 1600 µg/mL)
CN1O[C@H]2C(=O)N(c3ccccc3)C(=O)[C@H]2[C@H]1c1cccc(Br)c1 (relative stereo)	320 µM (≈ 124 µg/mL)	650 µM (≈ 252 µg/mL)
COc1ccc([C@H]2[C@@H]3C(=O)N(C)C(=O)[C@@H]3ON2C)cc1 (relative stereo)	1450 µM (≈ 401 µg/mL)	> 5790 µM
CN1C(=O)[C@H]2[C@@H](c3cccc(Cl)c3)N(C)O[C@H]2C1=O (relative stereo)	1430 µM (≈ 401 µg/mL)	2850 µM (≈ 800 µg/mL)
CN1C(=O)[C@H]2[C@@H](c3cccc(Br)c3)N(C)O[C@H]2C1=O (relative stereo)	1230 µM (≈ 400 µg/mL)	620 µM (≈ 202 µg/mL)
CCN(CC)c1ccc([C@@H]2[C@@H]3C(=O)N(c4ccccc4)C(=O)[C@@H]3ON2C)cc1 (relative stereo)	330 µM (≈ 125 µg/mL)	660 µM (≈ 250 µg/mL)
CN1C(=O)[C@@H]2[C@@H](ON(C)[C@H]2c2cccc(Br)c2)C1=O (relative stereo)	620 µM (≈ 202 µg/mL)	1230 µM (≈ 400 µg/mL)
COc1cc([C@H]2[C@@H]3C(=O)N(C)C(=O)[C@@H]3ON2C)ccc1OCc1ccccc1 (relative stereo)	330 µM (≈ 126 µg/mL)	650 µM (≈ 249 µg/mL)
CN1O[C@H]2C(=O)N(c3ccccc3)C(=O)[C@H]2[C@@H]1c1ccccc1 (relative stereo)	410 µM (≈ 126 µg/mL)	1620 µM (≈ 500 µg/mL)
CN1O[C@H]2C(=O)N(c3ccccc3)C(=O)[C@H]2[C@@H]1c1cccc(Br)c1 (relative stereo)	130 µM (≈ 50.3 µg/mL)	520 µM (≈ 201 µg/mL)
CN1O[C@H]2C(=O)N(c3ccccc3)C(=O)[C@H]2[C@H]1c1ccc(Br)cc1 (relative stereo)	120 µM (≈ 46.5 µg/mL)	520 µM (≈ 201 µg/mL)
CN1C(=O)[C@H]2[C@@H](c3ccc(Br)cc3)N(C)O[C@H]2C1=O (relative stereo)	2460 µM (≈ 800 µg/mL)	1230 µM (≈ 400 µg/mL)
Cc1ccc([C@@H]2[C@@H]3C(=O)N(C)C(=O)[C@@H]3ON2C)cc1 (relative stereo)	6150 µM (≈ 1600 µg/mL)	> 6150 µM
CN1C(=O)[C@@H]2[C@@H](ON(C)[C@H]2c2ccccc2)C1=O (relative stereo)	510 µM (≈ 126 µg/mL)	1020 µM (≈ 251 µg/mL)
CN1C(=O)[C@@H]2[C@@H](ON(C)[C@H]2c2cccc(Cl)c2)C1=O (relative stereo)	710 µM (≈ 199 µg/mL)	1430 µM (≈ 401 µg/mL)
CN1C(=O)[C@H]2[C@@H](c3ccc(N(C)C)cc3)N(C)O[C@H]2C1=O (relative stereo)	1380 µM (≈ 399 µg/mL)	1380 µM (≈ 399 µg/mL)
CN1C(=O)[C@@H]2[C@@H](ON(C)[C@H]2c2ccc(N(C)C)cc2)C1=O (relative stereo)	1380 µM (≈ 399 µg/mL)	5530 µM (≈ 1600 µg/mL)
COc1cc([C@@H]2[C@@H]3C(=O)N(C)C(=O)[C@@H]3ON2C)ccc1OCc1ccccc1 (relative stereo)	130 µM (≈ 49.7 µg/mL)	130 µM (≈ 49.7 µg/mL)
CN1C(=O)[C@@H]2[C@@H](ON(c3ccccc3)[C@H]2c2ccc(N(C)C)cc2)C1=O (relative stereo)	280 µM (≈ 98.4 µg/mL)	1140 µM (≈ 401 µg/mL)
Cc1ccc([C@@H]2[C@@H]3C(=O)N(c4ccccc4)C(=O)[C@@H]3ON2C)cc1 (relative stereo)	3100 µM (≈ 999 µg/mL)	3100 µM (≈ 999 µg/mL)
COc1ccc([C@H]2[C@@H]3C(=O)N(c4ccccc4)C(=O)[C@@H]3ON2C)cc1 (relative stereo)	1180 µM (≈ 399 µg/mL)	1180 µM (≈ 399 µg/mL)
CC1(C)S[C@@H]2[C@H](NC(=O)[C@H](N)c3ccccc3)C(=O)N2[C@H]1C(=O)O [AMPICILLIN]	2 µM (≈ 0.699 µg/mL)	2 µM (≈ 0.699 µg/mL)
